# APJ ag: agonists of human APJ apelin receptor | P35414 | CHO-K1 APJ PathHunter beta-arrestin, luminescence; 0% DMSO wells, 100% apelin | activation, % at 20 µM | actives 0.11% (n = 330,000);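 active = activation more than six SD over the plate average, tested at 20 µM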
# Target sequence (P35414 whole entry, looked up): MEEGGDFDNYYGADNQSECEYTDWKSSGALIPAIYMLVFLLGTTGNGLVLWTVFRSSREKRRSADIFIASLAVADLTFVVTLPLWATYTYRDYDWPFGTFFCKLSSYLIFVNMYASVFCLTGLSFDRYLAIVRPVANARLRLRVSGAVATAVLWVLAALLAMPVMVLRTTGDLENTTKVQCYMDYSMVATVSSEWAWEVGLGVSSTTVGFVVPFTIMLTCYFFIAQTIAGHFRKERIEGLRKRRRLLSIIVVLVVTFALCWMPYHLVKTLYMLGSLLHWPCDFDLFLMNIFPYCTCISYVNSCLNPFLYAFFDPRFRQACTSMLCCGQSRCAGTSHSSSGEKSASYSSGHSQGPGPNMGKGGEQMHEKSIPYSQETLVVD
#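 Material: engineered CHO-K1 APJ arrestin reporter cells; amount: 1000 CHO-K1 reporter cells seeded per well; incubation: compound stimulation 90 min at 25 °C, detection 60 min; signal: luminescent beta-gal fragment complementation, chemiluminescent substrate; read-out basis: APJ agonist activity; controls: DMSO-only wells as negative, 10 nM Apelin-13 as positive control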
# EBI2 antag: EBI2 (human) antagonism | P32249 | EBI2 beta-arrestin recruitment, luminescence, 7a,25-OHC stimulated | inhibition, % at 5 µM | actives 0.81% (n = 360,000) | AID 651636; in the data active = inhibition above about 38%;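 note: enzyme fragment complementation signal reports receptor beta-arrestin coupling in cells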
# HTR2A ag: agonists of mouse serotonin 5-HT2A receptor (HTR2A). CHO-K1 mHTR2A beta-arrestin complementation, luminescence; percent of 30 µM serotonin response. activation, % at 7.6 µM. actives 0.66% (n = 360,000). AID 624169;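 active = activation above a run cutoff, the mean activation of all tested compounds plus 3 SD, cut at about 14% in these data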
# CCR6 antag: blocks CCL20-driven beta-arrestin recruitment at human CCR6; inhibition, % at 20 µM; CHO-K1 CCR6 PathHunter beta-arrestin, luminescence, CCL20-stimulated; P51684; actives 0.49% (n = 340,000); AID 493098;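 active = compounds whose inhibition of the agonist-driven luminescence signal at 20 µM reaches about 50%, limit read from the data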;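 note: cells stimulated with CCL20 at 14 nM final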
# APJ antag: APJ receptor antagonism | P35414 | CHO-K1 APJ beta-arrestin complementation, luminescence | inhibition, % at 20 µM | actives 0.32% (n = 330,000) | AID 2521;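 active = inhibition above about 40% at 20 µM, limit read from the data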;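 note: cells challenged with 10 nM apelin-13 agonist together with compound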
# CXCR6 inh: inhibitors of human CXCR6 receptor; O00574; CHO-K1 PathHunter CXCR6 beta-arrestin, luminescence; inhibition, % at 20 µM; actives 0.36% (n = 360,000); AID 602244; in the data active = inhibition above about 34%, passing the limit was not always enough;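 note: antagonist mode with CXCL16 agonist at 10 nM final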
# EBI2 antag conf: EBI2 (human) antagonism, single concentration confirmation; shares compounds with EBI2 antag; EBI2 beta-arrestin luminescence, 7a,25-OHC antagonism; inhibition, % at 5 µM; actives 29% (n = 2,400);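 active = inhibition of at least 50%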
# EBI2 ag: counter-screen for EBI2 antagonists: EBI2 agonist activity. activation, % at 5 µM. EBI2-expressing cells, agonist mode, luminescence, 60 min; 0% vehicle, 100% 7α,25-dihydroxycholesterol control. AID 652000. 2,400 tested, under 10 active. shares compounds with EBI2 antag;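 active = activation of at least 50%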
# bGal cs: beta-galactosidase inhibition counter-screen; shares compounds with EBI2 antag; purified beta-galactosidase, luminescent Galacton Star, 15 min; inhibition, % at 5 µM; actives 1% (n = 2,400); AID 652176;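 active = replicate-average signal at least 3 plate SD below neutral wells, shown as high inhibition, flagging enzyme-inhibiting false positives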;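 note: higher means stronger loss of beta-gal luminescence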
# Hits are given with their value; i = inactive; nt = not tested or not shown. Compounds with a hit are over-represented: about 2.2% of the library has one in this group of screens.
SMILES,APJ ag,EBI2 antag,HTR2A ag,CCR6 antag,APJ antag,CXCR6 inh,EBI2 antag conf,EBI2 ag,bGal cs
CC(C)CC(=O)N1CCN(C(=O)c2cccc(F)c2)CC1,i,i,i,i,i,i,nt,nt,nt
CC(C)COC(=O)C(C#N)c1nc2ccccc2nc1N1CCN(Cc2ccccc2)CC1 (stereo not given),i,46,i,i,i,i,i,i,i
COC(=O)C1=CN(c2ccc3c(c2)OCO3)C(N)=C(C#N)C1c1ccc(-c2ccccc2)cc1 (stereo not given),nt,i,i,nt,nt,nt,nt,nt,nt
COc1ccc(OCCNC(=O)c2cccc(Oc3ccc(C(F)(F)F)cc3[N+](=O)[O-])c2)cc1,i,43,i,i,i,i,i,i,i
Cc1noc(C)c1NC(=O)Nc1cccc2c1O[C@H](CN(C)S(C)(=O)=O)[C@@H](C)CN([C@H](C)CO)C2=O,i,i,i,i,i,i,nt,nt,nt
COc1ccccc1C(NC(=O)C1CCN(CCOc2ccc3ccccc3c2)CC1)c1ccccn1 (stereo not given),nt,45,i,nt,nt,i,i,i,i
CNC(=S)N1N=C(c2ccc(C)cc2)CC1c1ccc(Br)cc1 (stereo not given),i,81,i,i,i,i,65,i,i
O=C(c1ccc(Cl)cc1)N1CCN(S(=O)(=O)/C=C/c2ccccc2)CC1,i,92,i,i,i,i,67,i,i
O=C(c1ccc(Cl)cc1)c1oc2ccccc2c1CS(=O)c1ccc(Cl)cc1 (stereo not given),i,52,i,i,i,i,51,i,i
Cc1ccc(C2CC(=O)C=C(Nc3ccc(Cl)cc3)C2)cc1 (stereo not given),i,75,i,i,i,i,64,i,i
Cc1ccccc1CS(=O)(=O)Cc1ccc(C(=O)NCCc2ccccc2)o1,i,37,i,i,i,i,i,i,i
C=C1C2=C(C(=O)N1OC)[C@@H](O)[C@@](C)(O)[C@@H](CCCCC)O2,nt,i,i,nt,nt,i,nt,nt,nt
COc1cccc(NC(=O)CN(C)CC(=O)NCC(=O)Nc2ccc(F)cc2)c1,i,i,i,i,i,i,nt,nt,nt
O=C(NCc1ccccc1)c1cc(C2CCCN(S(=O)(=O)c3cccs3)C2)on1 (stereo not given),nt,i,i,nt,nt,i,nt,nt,nt
COCCOC(=O)c1c(NC(=O)CNC2CCCc3ccccc32)sc(C(N)=O)c1C (stereo not given),i,82,i,i,i,i,i,i,i
COC(=O)[C@@]1(Cc2ccc(OC)cc2)[C@H]2c3cc(C(=O)N4CCCC4)n(Cc4ccccc4)c3C[C@H]2CN1C(=O)c1ccccc1,nt,i,i,nt,nt,i,nt,nt,nt
COc1ccc(NC(=O)COC(=O)CCc2nc3ccccc3c(=O)[nH]2)cc1Cl,i,i,i,i,i,i,nt,nt,nt
O=C(c1ccc(Cl)cc1)N1CCC(O)(CSc2ccc(Cl)cc2)CC1,i,68.8,i,i,i,i,56.5,i,i
O=C(/C=C/c1cccc(Br)c1)N1CCN(c2ccccn2)CC1,i,76.9,i,i,i,i,i,i,i
CC(C)=C[C@H]1C[C@H](C)[C@H]2CC[C@H](C)c3c(O[C@@H]4O[C@@H](C)[C@@H](O)[C@@H](O)[C@@H]4O)c(O)c(C)c1c32,nt,i,i,nt,nt,i,nt,nt,nt
CCOc1ccc(NC(=O)Nc2cc(-c3ccccc3)sc2C(=O)OC)cc1,i,46,i,i,i,i,i,i,i
Brc1ccc(-c2nnc3sc(CN4CCC5(CC4)OCCO5)cn23)cc1,i,56,i,i,i,i,i,i,i
Cc1ccc(SC2=C(Sc3ccc(C)cc3)C(=O)c3ccccc3C2=O)cc1,i,i,i,i,i,i,nt,nt,nt
NC(=O)CSc1nc2ccc([N+](=O)[O-])cc2[nH]1,i,i,i,i,i,i,nt,nt,nt
COc1ccc(C(=O)/C=C/c2ccc(C)cc2)c(OC(=O)c2ccc([N+](=O)[O-])cc2)c1,i,82,i,i,i,i,i,i,i
SMILES,APJ ag,EBI2 antag,HTR2A ag,CCR6 antag,APJ antag,CXCR6 inh,EBI2 antag conf,EBI2 ag,bGal cs
O=C(CN1C(=O)C2CC=CCC2C1=O)Nc1cc(C(F)(F)F)ccc1N1CCCC1 (stereo not given),i,46,i,i,i,i,i,i,i
COc1ccc(S(=O)(=O)n2c([N+](=O)[O-])cnc2C)cc1OC,i,i,i,i,i,i,nt,nt,nt
COc1ccc(-c2nc(N)nc(C)c2-c2ccc(Cl)cc2)c(O)c1,i,79.7,i,i,i,i,62.0,i,i
CCN(CC)C(=O)N1CCN(Cc2ccc3c(c2)OCO3)CC1,i,i,i,i,i,i,nt,nt,nt
Cc1cc(N2CCN(C(C(=O)NC3CCCC3)c3ccco3)CC2)c2ccccc2n1 (stereo not given),nt,i,i,nt,nt,nt,nt,nt,nt
O=C(COc1ccc(F)cc1)c1ccc2c(c1)CCCC2,i,47,i,i,i,i,i,i,i
CC(C)(C)C1CCC(=O)N(CCOc2ccccc2)CC1 (stereo not given),i,52,i,i,i,i,i,i,i
O=C(c1ccco1)N1CCN(S(=O)(=O)c2cccs2)CC1,i,i,i,i,i,i,nt,nt,nt
CC(C)N(C(=O)COC(=O)c1ccccc1C(=O)c1ccc(Cl)c([N+](=O)[O-])c1)C(C)C,i,46,i,i,i,i,i,i,i
COc1ccc(CNC(=O)CCS(=O)(=O)c2ccc3nc(C)sc3c2)cc1,nt,i,i,nt,nt,i,nt,nt,nt
O=C(c1cc2ccccc2o1)N1CCN(S(=O)(=O)c2cccs2)CC1,i,59,i,i,i,i,53,i,i
CCn1c(=O)cc(C(=O)OC)sc1=Nc1ccc(F)c(F)c1,i,51,i,i,i,i,53,i,i
Cc1ccc(C)c(S(=O)(=O)N2CCN(C(=O)CNC(=O)c3ccc4ccccc4c3)CC2)c1,i,63,i,i,i,i,i,i,i
CCOc1ccccc1N1CCN(C(=O)c2cc3ccccc3cc2OC)CC1,i,57,i,i,i,i,i,i,i
COc1ccc(C(=O)c2ccc(N3CCN(C(=O)c4ccc(F)cc4)CC3)c(F)c2)cc1Br,i,65,i,i,i,i,i,i,i
Cc1ccc(C(=O)N2CCN(S(=O)(=O)c3ccc(C)cc3)CC2)cc1,i,i,i,i,i,i,nt,nt,nt
CSC1=C(C#N)C(c2ccccc2Cl)C(C(C)=O)=C(C)N1 (stereo not given),i,65.3,i,i,i,i,i,i,i
CC(C)CCNC(=O)C1(C)CCN1Cc1ccc2ccccc2c1 (stereo not given),nt,i,i,nt,nt,i,nt,nt,nt
